pIC50: −log10 of the molar value. Active and inactive are the calls of the source. The rule behind the calls is not given here.
What was measured:
[1] = tested on: Radical scavenging activity; assay: Antioxidant activity assessed as DPPH radical scavenging activity at 100 uM after 60 mins by spectrophotometry; assay type: functional
Outline: (§1)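 DPPH at 0.05 mM in absolute ethanol mixed with an equal volume of compound in DMSO. Mixture shaken and left 20 or 60 min. Absorbance read at 517 nm to give percent activity. Three replicates averaged.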

[2] = Antioxidant activity assessed as inhibition of AAPH-induced lipid peroxidation at 100 uM; assay type: functional
Outline: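 Run at 37 °C in 0.05 M phosphate buffer pH 7.4 with 10 μL of 16 mM sodium linoleate (stock), compound in DMSO (10 μL). Oxidation started in air by 50 μL of 40 mM AAPH (stock). Conjugated diene formation followed as rising absorbance at 234 nm. Controls carried the same DMSO level. At least triplicate.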

[3] = tested on: Glycine max; assay: Inhibition of soybean lipoxygenase assessed as conversion of sodium linoleate to 13-hydroperoxylinoleate at 100 uM
Outline: (§2)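 Soybean lipoxygenase solution (1/9×10^-4 w/v in saline) incubated at room temperature with sodium linoleate and compound in DMSO. Conversion to 13-hydroperoxylinoleate recorded at 234 nm and compared with a standard inhibitor. At least triplicate.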

[4] = tested on: Radical scavenging activity; assay: Antioxidant activity assessed as DPPH radical scavenging activity at 100 uM after 20 mins by spectrophotometry; assay type: functional; outline: as §1
[5] = Inhibition of soybean lipoxygenase assessed as conversion of sodium linoleate to 13-hydroperoxylinoleate; set-up: species or system Glycine max; outline: as §2
[6] = tested on: Rattus norvegicus; assay: Antiinflammatory activity in Fisher 344 rat assessed as inhibition of carrageenan-induced paw edema at 0.01 mmol/Kg, ip administered simultaneously with carrageenan measured after 3.5 hrs relative to control; assay type: functional; conditions: Fisher 344, ip
Outline: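 Fischer-344 rats of both sexes (pregnant females excluded), 6–15 per group. Oedema induced in right hind paw by intradermal 0.1 ml 2% carrageenan in water. Compounds suspended in water with a few drops Tween 80, given ip at carrageenan injection. Rats killed at 3.5 h. Injected minus uninjected paw weight compared with water-treated controls as % inhibition. Mean of two experiments.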

[7] = tested on: Glycine max; assay: Inhibition of soybean lipoxygenase assessed as conversion of sodium linoleate to 13-hydroperoxylinoleate at 50 uM; outline: as §2
[8] = tested on: Glycine max; assay: Inhibition of soybean lipoxygenase assessed as conversion of sodium linoleate to 13-hydroperoxylinoleate at 10 uM; outline: as §2

Row | Compound | inhibition [3] | pIC50 [5] | inhibition [7] | inhibition [8] | Activity [1] | inhibition [2] | Activity [4] | inhibition in vivo at 10 µmol/kg [6]
1 | CC(C)(C)OC(=O)/C=C1/c2ccccc2-c2c(NC(=O)/C=C/c3ccc4c(c3)OCO4)cccc21 | 43% | – | – | – | 6% | 49% | inactive | –
2 | O=C(O)/C=C/C(=O)n1cc(C(=O)Nc2ccccc2)c2ccccc21 | – | 4.28 | – | – | – | 85% | 1% | –
3 | COc1ccc2c(c1)c(CC(=O)O)c(C)n2C(=O)c1ccc(Cl)cc1 [INDOMETHACIN] | – | – | – | – | – | – | – | 47%
4 | CC(Cc1ccc(O)c(O)c1)C(C)Cc1ccc(O)c(O)c1 (stereo not given) | – | – | – | – | 83% | – | 81% | –
5 | Cc1c(C)c2c(c(C)c1O)CCC(C)(C(=O)O)O2 (stereo not given) | – | – | – | – | – | 63% | – | –
6 | COc1cc(OC)c(OC)cc1/C=C/C(=O)n1ccc(/C(C)=C/C(=O)OC(C)(C)C)c1 | 39% | – | – | – | – | 46% | 8% | –
7 | O=C(O)/C=C/c1cn(C(=O)/C=C/c2ccc3c(c2)OCO3)c2ccccc12 | – | 4.19 | – | – | – | 22% | 21% | 34%
8 | COc1cc(OC)c(C2CC(=O)n3c2c(/C=C/C(=O)O)c2ccccc23)cc1OC (stereo not given) | – | 4.34 | – | – | – | 57% | 12% | 9%

Continued, in another order:

Row | inhibition [3] | pIC50 [5] | inhibition [7] | inhibition [8] | Compound | Activity [1] | inhibition [2] | Activity [4] | inhibition in vivo at 10 µmol/kg [6]
9 | 69% | – | – | – | COc1ccc(NC(=O)c2cn(C(=O)/C=C/c3cc(OC)c(OC)cc3OC)c3ccccc23)c(OC)c1 | – | 42% | 5% | –
10 | – | 4.46 | – | – | COc1ccc(NC(=O)c2cn(C(=O)/C=C/C(=O)O)c3ccccc23)c(OC)c1 | – | 77% | 10% | 46%
11 | – | 4.00 | – | – | COc1ccc(NC(=O)c2cn(C(=O)/C=C/C(=O)OC(C)(C)C)c3ccccc23)c(OC)c1 | – | 68% | 5% | 58.6%
12 | 57% | – | – | – | COc1cc(NC(=O)c2cn(C(=O)/C=C/C(=O)O)c3ccccc23)cc(OC)c1OC | – | 64% | 26% | –
13 | – | 3.22 | – | – | O=C(O)/C=C/c1ccc(O)c(O)c1 [CAFFEIC ACID] | – | 17.5% | 5.5% | –
14 | 42% | – | – | – | COc1cc(NC(=O)c2cn(C(=O)/C=C\C(=O)O)c3ccccc23)cc(OC)c1OC | – | 8% | 2% | –
15 | 85% | – | 85% | 0% | COc1cc(OC)c(OC)cc1/C=C/C(=O)n1cc(/C=C/C(=O)OC(C)(C)C)c2ccccc21 | – | 80% | 8.3% | –
16 | 26% | – | – | – | O=C(O)/C=C/C(=O)n1cc(C(=O)Nc2cccc([N+](=O)[O-])c2)c2ccccc21 | – | 94% | inactive | –
17 | 1% | – | – | – | COc1cc(C)c(/C=C/C(C)=C/C=C/C(C)=C/C(=O)O)c(C)c1C [ACITRETIN] | – | 85% | inactive | 63%
18 | – | 4.08 | – | – | CC(C)(C)OC(=O)/C=C/c1cn(C(=O)/C=C/c2ccc3c(c2)OCO3)c2ccccc12 | – | 95% | 13% | –
19 | 10% | – | – | – | COc1cc(NC(=O)c2cn(C(=O)CCC(=O)O)c3ccccc23)cc(OC)c1OC | – | 34% | 12.5% | –

Source: ChEMBL document CHEMBL1154722, “Syntheses and evaluation of the antioxidant activity of acitretin analogs with amide bond(s) in the polyene spacer” (Eur J Med Chem, 2010)
